Reference: ChEMBL document CHEMBL3085699, “Design, synthesis, and biological evaluation of indole-2-carboxamides: a promising class of antituberculosis agents” (J Med Chem, 2013)
Values after ≈ are worked out from the molar mass of the structure shown. Active and inactive are the calls of the source. No cut-off for these calls is given here.

Assays:
[1] = Intrinsic clearance in mouse liver microsomes by LC/MS/MS analysis; type: ADME, Microsome; conditions: read-out: CLH
Outline: (§1)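 Compound depletion in liver microsomes of the named species, measured by LC/MS/MS. In vitro half-life gave hepatic extraction ratio and predicted metabolic clearance.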

[2] = Aqueous solubility of the compound at pH 6.8 after 24 hrs by high-throughput equilibrium solubility assay; type: physicochemical; conditions: buffer
Outline: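 Miniaturized shake-flask equilibrium method. DMSO stock removed by centrifugal evaporation, aqueous buffer added, shaken 24 h. Plunger pushed through a filter membrane, shaken a further 30 min, and filtrate quantified by HPLC.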

[3] = test system: Mycobacterium tuberculosis; assay: Antimicrobial activity against Mycobacterium tuberculosis H37Rv ATCC 27294 after 5 days by three-fold serial dilution assay; type: functional; conditions: H37Rv ATCC 27294, 120 h
Outline: (§2)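 H37Rv grown in 7H9 broth with 0.05% Tween 80 and 10% ADS. Compounds in 90% DMSO, three-fold serially diluted in duplicate. Early-log culture diluted to OD600 0.02 was added, then incubated at 37 °C for 5 days. Growth read by absorbance. MIC50 (50% growth inhibition) taken from non-linear curve fits. Isoniazid ran as internal control in every assay.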

[4] = AUC (0 to 24 hrs) in mouse at 25 mg/kg, po by LC/MS analysis; type: ADME, organism-based; design: time < 24 hr, dose 25 mg/kg, route oral; conditions: plasma
Outline: (§3)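 Mice dosed p.o. at 25 mg/kg (2.5 mg/mL) or i.v. at 5 mg/kg (1 mg/mL). Vehicles varied: propanediol/solutol in pH 4.6 acetate buffer, or microemulsion/Cremophor-based mixes. Blood taken 0.08–24 h (i.v. first point 0.02 h), three mice per time point. Plasma extracted with acetonitrile:methanol:acetic acid and quantified by LC/MS/MS (LLOQ 1–3 ng/mL). Noncompartmental analysis of mean profiles; F from dose-corrected p.o./i.v. AUC.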

[5] = Cmax in mouse at 25 mg/kg, po by LC/MS analysis; type: ADME, organism-based; design: dose 25 mg/kg, route oral; conditions: in vivo; outline: as §3
[6] = Elimination half life in mouse at 5 mg/kg, iv by LC/MS analysis; type: ADME, organism-based; design: dose 5 mg/kg, route intravenous; conditions: in vivo, read-out: beta t1/2 (converted); outline: as §3
[7] = Clearance in mouse at 5 mg/kg, iv by LC/MS analysis; type: ADME, organism-based; design: dose 5 mg/kg, route intravenous; conditions: in vivo; outline: as §3
[8] = Volume of distribution at steady state in mouse at 5 mg/kg, iv by LC/MS analysis; type: ADME, organism-based; design: dose 5 mg/kg, route intravenous; conditions: in vivo, read-out: Vdss; outline: as §3
[9] = Elimination half life in mouse at 25 mg/kg, po by LC/MS analysis; type: ADME, organism-based; design: dose 25 mg/kg, route oral; conditions: in vivo, read-out: beta t1/2 (converted); outline: as §3
[10] = Oral bioavailability in mouse at 25 mg/kg by LC/MS analysis; type: ADME, organism-based; conditions: in vivo; outline: as §3
[11] = test system: Mycobacterium tuberculosis; assay: Antitubercular activity against Mycobacterium tuberculosis H37Rv infected in Balb/c mouse model assessed as log CFU reduction at 25 mg/kg, po qd administered for 28 days relative to untreated control; type: functional
Outline: (§4)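 Balb/c mice infected intranasally on day 0 with 10^3 H37Rv bacilli. Oral dosing, once daily, 7 days a week for 28 days, began 7 days post-infection at 25 or 75 mg/kg; ethambutol 100 mg/kg served as positive control. Lungs removed aseptically and homogenized. CFU counted by serial dilution plating on 7H11 agar; log lung CFU compared with untreated controls.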

[12] = Intrinsic clearance in rat liver microsomes by LC/MS/MS analysis; type: ADME; conditions: read-out: CLH; outline: as §1
[13] = Intrinsic clearance in human liver microsomes by LC/MS/MS analysis; type: ADME; conditions: read-out: CLH; outline: as §1
[14] = test system: Mycobacterium tuberculosis; assay: Antitubercular activity against Mycobacterium tuberculosis H37Rv infected in Balb/c mouse model assessed as log CFU reduction at 75 mg/kg, po qd administered for 28 days relative to untreated control; type: functional; outline: as §4
THP-1 = assay: Cytotoxicity against human THP1 cells; type: cell-based
[15] = Elimination half life in mouse at 5 mg/kg, iv and 75 mg/kg, po by LC/MS analysis; type: ADME, organism-based; conditions: in vivo, read-out: beta t1/2 (converted)
[16] = AUC (0 to 24 hrs) in mouse at 5 mg/kg, iv and 75 mg/kg, po by LC/MS analysis; type: ADME, organism-based; conditions: plasma
[17] = test system: Mycobacterium tuberculosis; assay: Ratio of isoniazid MIC50 to compound MIC50 against Mycobacterium tuberculosis H37Rv ATCC 27294; type: functional; outline: as §2
[18] = test system: Mycobacterium tuberculosis; assay: Antitubercular activity against Mycobacterium tuberculosis H37Rv infected in Balb/c mouse model assessed as log CFU reduction at 100 mg/kg, po qd administered for 28 days relative to untreated control; type: functional, organism-based; design: dose 100 mg/kg; outline: as §4

SMILES | microsomal CLint [1] [µL/min/mg] | solubility thermodynamic at 24 h [2] [µM] | MIC50 [3] [µM] | also measured
C[C@H]1CC[C@@H](NC(=O)c2cc3c(Cl)cc(Cl)cc3[nH]2)CC1 | 47 | < 4 | 0.18 (≈ 0.0585 µg/mL) | –
CC1CCC(NC(=O)c2cc3cc(Cl)ccc3[nH]2)CC1 (stereo not given) | 122 | – | 1.29 (≈ 0.375 µg/mL) | –
CC1CCC(NC(=O)c2cc3c(Cl)ccc(Cl)c3[nH]2)CC1 (stereo not given) | 40.4 | – | > 20 | –
CC1CCC(NC(=O)c2cc3cccc(Cl)c3[nH]2)CC1 (stereo not given) | 1040 | – | 1.49 (≈ 0.433 µg/mL) | –
Cc1cc(C)c2cc(C(=O)N[C@@H]3CCCC[C@@H]3C)n(C)c2c1 | – | – | > 20 | –
Cc1cc(C)c2cc(C(=O)NC3CCOCC3)[nH]c2c1 | – | 17 (≈ 4.63 µg/mL) | > 20 | –
Cc1cc(C)c2cc(C(=O)NC3CCCCC3)[nH]c2c1 | – | < 4 | 0.82 (≈ 0.222 µg/mL) | –
CC1CCC(NC(=O)c2cc3c(Cl)c(Cl)ccc3[nH]2)CC1 (stereo not given) | 60.8 | – | 0.22 (≈ 0.0716 µg/mL) | –
CC1CCC(NC(=O)c2cc3ccc(Cl)c(Cl)c3[nH]2)CC1 (stereo not given) | 308 | – | 0.97 (≈ 0.315 µg/mL) | –
CC1CCC(NC(=O)c2cc3c(Cl)cc(Cl)cc3[nH]2)CC1 (stereo not given) | 37 | < 4 | 0.15 (≈ 0.0488 µg/mL) | AUC(0-t) at 24 h [4]: 30.4 µM·h; Cmax [5]: 7.23 µM; half-life [6]: 413 min; clearance [7]: 20.1 mL/min/kg; Vd [8]: 2.2 L/kg; half-life [9]: 252 min; bioavailability [10]: 48%
CCC(CC)NC(=O)c1cc2c(C)cc(C)cc2[nH]1 | – | < 4 | 4.33 (≈ 1.12 µg/mL) | –
Cc1cc(C)c2cc(C(=O)NC(C)C)[nH]c2c1 | – | 20 (≈ 4.61 µg/mL) | > 20 | –
CC1CCC(NC(=O)c2cc3cc(Cl)c(Cl)cc3[nH]2)CC1 (stereo not given) | 73.3 | – | 0.16 (≈ 0.052 µg/mL) | –
CC1(C)CCC(NC(=O)c2cc3c(F)cc(F)cc3[nH]2)CC1 | 132 | < 4 | 0.023 (≈ 0.00705 µg/mL) | AUC(0-t) at 24 h [4]: 35.5 µM·h; FC [11]: 2.4; Cmax [5]: 4.21 µM; microsomal CLint [12]: 87 µL/min/mg; half-life [6]: 268 min; clearance [7]: 18.7 mL/min/kg; Vd [8]: 2.24 L/kg; microsomal CLint [13]: 3.4 µL/min/mg; half-life [9]: 311 min; bioavailability [10]: 51%; FC [14]: 4.6
CC1(C)CCC(NC(=O)c2cc3c(Cl)cc(Cl)cc3[nH]2)CC1 | 13 | < 4 | 0.015 (≈ 0.00509 µg/mL) | Activity (THP-1): > 20 µM; half-life [15]: 488 min; AUC(0-t) at 24 h [4]: 33.9 µM·h; FC [11]: 2.6; Cmax [5]: 3.51 µM; microsomal CLint [12]: 139 µL/min/mg; half-life [6]: 315 min; clearance [7]: 18.1 mL/min/kg; Vd [8]: 4.11 L/kg; microsomal CLint [13]: 59 µL/min/mg; half-life [9]: 358 min; AUC(0-t) [16]: 70.3 µM·h; bioavailability [10]: 53%; FC [14]: 4.79
COCCNC(=O)c1cc2c(C)cc(C)cc2[nH]1 | – | 620 (≈ 153 µg/mL) | > 20 | –
NNC(=O)c1ccncc1 [ISONIAZID] | – | – | 0.33 (≈ 0.0453 µg/mL) | –
C[C@H]1CCCC[C@H]1NC(=O)c1cc2c(F)cc(F)cc2[nH]1 | 660 | < 4 | 0.28 (≈ 0.0819 µg/mL) | –
Cc1cc(C)c2cc(C(=O)NC3CCCCC3O)[nH]c2c1 (stereo not given) | – | 56 (≈ 16 µg/mL) | 8.9 (≈ 2.55 µg/mL) | –
CC1CCC(NC(=O)c2cc3c(F)cc(F)cc3[nH]2)CC1 (stereo not given) | 866 | < 4 | 0.3 (≈ 0.0877 µg/mL) | –
C[C@H]1CC[C@H](NC(=O)c2cc3c(Cl)cc(Cl)cc3[nH]2)CC1 | 3.4 | < 4 | 0.14 (≈ 0.0455 µg/mL) | Activity (THP-1): > 20 µM; half-life [15]: 317 min; microsomal CLint [12]: 30.5 µL/min/mg; microsomal CLint [13]: 10 µL/min/mg; AUC(0-t) [16]: 89.1 µM·h; FC [14]: 0.88

SMILES | microsomal CLint [1] [µL/min/mg] | solubility thermodynamic at 24 h [2] [µM] | MIC50 [3] [µM] | also measured
CC1CCC(NC(=O)c2cc3c(Cl)cc(F)cc3[nH]2)CC1 (stereo not given) | 77 | < 4 | 0.18 (≈ 0.0556 µg/mL) | –
Cc1cc2[nH]c(C(=O)N[C@@H]3CCCC[C@@H]3C)cc2c(C)n1 | – | – | > 20 | –
CC1CCC(NC(=O)c2cc3ccc(Cl)cc3[nH]2)CC1 (stereo not given) | 433 | – | 0.23 (≈ 0.0669 µg/mL) | –
Cc1cc(C)c2c(c1)NC(C(=O)N[C@@H]1CCCC[C@@H]1C)C2 (stereo not given in full) | – | < 4 | 1.24 (≈ 0.355 µg/mL) | –
Cc1cc(C)c2cc(C(=O)Nc3ccccc3)[nH]c2c1 | – | < 4 | 16 (≈ 4.23 µg/mL) | –
Cc1cc(C)c2cc(C(=O)N(C)C3CCCCC3)[nH]c2c1 | – | – | > 20 | –
Cc1cc(C)c2cc(C(=O)N[C@@H]3CCCC[C@@H]3C)[nH]c2c1 | 433 | < 4 | 0.079 (≈ 0.0225 µg/mL) | Ratio [17]: 4
C[C@H]1CC[C@H](NC(=O)c2cc3c(F)cc(F)cc3[nH]2)CC1 | 149 | < 4 | 0.16 (≈ 0.0468 µg/mL) | –
CC1CCC(NC(=O)c2cc3c(F)cc(Cl)cc3[nH]2)CC1 (stereo not given) | 28 | < 4 | 0.19 (≈ 0.0587 µg/mL) | –
Cc1cc(C)c2cc(C(=O)NCCC(C)C)[nH]c2c1 | – | – | 3.26 (≈ 0.842 µg/mL) | –
Cc1cc(C)c2cc(C(=O)NCC(C)C)[nH]c2c1 | – | – | 11.8 (≈ 2.9 µg/mL) | –
Cc1cc(C)c2cc(C(=O)NC3CCN(C)CC3)[nH]c2c1 | – | > 10000 | > 20 | –
Cc1cc(C)c2nc(C(=O)N[C@@H]3CCCC[C@@H]3C)[nH]c2c1 | – | – | > 20 | –
C[C@H]1CCCC[C@H]1NC(=O)c1cc2c(Cl)cc(Cl)cc2[nH]1 | 89 | < 4 | 0.053 (≈ 0.0172 µg/mL) | –
O=C(NC1CCC(F)(F)CC1)c1cc2c(Cl)cc(Cl)cc2[nH]1 | 23 | < 4 | 0.85 (≈ 0.295 µg/mL) | microsomal CLint [12]: 38.8 µL/min/mg; microsomal CLint [13]: 7.8 µL/min/mg
CCC(C)NC(=O)c1cc2c(C)cc(C)cc2[nH]1 (stereo not given) | – | 22 (≈ 5.38 µg/mL) | 9.33 (≈ 2.28 µg/mL) | –
Cc1nc(C)c2cc(C(=O)N[C@@H]3CCCC[C@@H]3C)[nH]c2n1 | – | 143 (≈ 41 µg/mL) | > 20 | –
CC[C@@H](CO)NCCN[C@@H](CC)CO | – | – | – | Activity [18]: Active
CC1CCC(NC(=O)c2cc3c(Cl)cccc3[nH]2)CC1 (stereo not given) | 462 | – | 0.19 (≈ 0.0553 µg/mL) | –
Cc1cc(C)c2cc(C(=O)NC3CCCCCC3)[nH]c2c1 | – | < 4 | 0.1 (≈ 0.0284 µg/mL) | –
CC1CCC(NC(=O)c2cc3cc(Cl)cc(Cl)c3[nH]2)CC1 (stereo not given) | 187 | – | 0.41 (≈ 0.133 µg/mL) | –
